Inhibition data for ten compounds are collected here from ChEMBL document CHEMBL1165965, “Synthesis and structure-activity relationships of 1,2,3,4-tetrahydropyrido[2,3-b]pyrazines as potent and selective inhibitors of the anaplastic lymphoma kinase” (Bioorg Med Chem, 2010).

A value given as a limit tells only on which side of the number the result lay.

Test [1] has as its system Phosphatidylinositol 4,5-bisphosphate 3-kinase catalytic subunit alpha isoform (Homo sapiens), P42336 [E545A]. The test can be described thus: Inhibition of PIK3CA E545A mutant at 1 uM.
The target of test [2] is T1, Serine/threonine-protein kinase RIO1 (Homo sapiens) (UniProt Q9BRS2).
T1 sequence (whole entry): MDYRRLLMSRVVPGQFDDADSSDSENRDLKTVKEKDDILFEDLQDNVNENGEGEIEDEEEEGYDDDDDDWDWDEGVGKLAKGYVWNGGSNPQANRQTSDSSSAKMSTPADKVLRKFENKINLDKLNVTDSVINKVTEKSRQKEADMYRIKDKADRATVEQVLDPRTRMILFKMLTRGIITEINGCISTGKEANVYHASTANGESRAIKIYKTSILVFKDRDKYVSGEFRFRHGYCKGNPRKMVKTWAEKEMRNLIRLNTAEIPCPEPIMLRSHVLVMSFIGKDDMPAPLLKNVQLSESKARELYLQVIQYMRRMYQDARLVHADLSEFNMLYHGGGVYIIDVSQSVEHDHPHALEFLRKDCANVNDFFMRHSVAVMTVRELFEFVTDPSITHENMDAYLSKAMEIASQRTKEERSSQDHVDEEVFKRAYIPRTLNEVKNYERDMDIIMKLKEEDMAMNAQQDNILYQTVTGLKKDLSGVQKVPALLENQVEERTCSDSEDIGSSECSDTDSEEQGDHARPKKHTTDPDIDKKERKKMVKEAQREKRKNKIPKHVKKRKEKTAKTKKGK
The test can be described thus: Inhibition of RIOK1 at 1 uM.

For test [3], the target named is Serine/threonine-protein kinase PAK 1 (Homo sapiens) (UniProt Q13153). The test can be described thus: Inhibition of PAK1 at 1 uM.
Serine/threonine-protein kinase PAK 1 (Homo sapiens), sequence (Q13153 whole entry): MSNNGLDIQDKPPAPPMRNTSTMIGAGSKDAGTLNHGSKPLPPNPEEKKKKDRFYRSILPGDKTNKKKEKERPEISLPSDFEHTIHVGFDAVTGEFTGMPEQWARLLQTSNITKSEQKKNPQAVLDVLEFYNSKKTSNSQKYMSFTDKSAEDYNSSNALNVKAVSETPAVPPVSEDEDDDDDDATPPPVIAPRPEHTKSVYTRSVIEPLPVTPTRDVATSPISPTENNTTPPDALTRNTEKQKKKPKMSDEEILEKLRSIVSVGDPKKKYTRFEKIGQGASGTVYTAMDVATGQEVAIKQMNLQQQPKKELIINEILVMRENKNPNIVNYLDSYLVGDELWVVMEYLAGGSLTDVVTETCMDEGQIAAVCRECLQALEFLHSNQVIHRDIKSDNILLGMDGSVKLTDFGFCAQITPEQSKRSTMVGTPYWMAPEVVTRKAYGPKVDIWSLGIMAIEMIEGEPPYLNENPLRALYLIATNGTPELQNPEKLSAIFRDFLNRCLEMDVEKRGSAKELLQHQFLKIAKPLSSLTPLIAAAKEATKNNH
Test [4] addresses Tyrosine-protein kinase FRK (Homo sapiens) (UniProt P42685). The test can be described thus: Inhibition of FRK at 1 uM. Summed up: (§1)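 Single-concentration screen on the Ambit KINOMEscan platform, run against a panel of 250–400 kinases. Per-kinase inhibition was also summarized as S(90), the fraction of kinases inhibited by more than 90%.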
In test [5] the target is Dual specificity tyrosine-phosphorylation-regulated kinase 1A (Homo sapiens) (UniProt Q13627). The test can be described thus: Inhibition of DYRK1A at 1 uM.
The subject of test [6] is Epidermal growth factor receptor (Homo sapiens), P00533 [L861Q]. The test can be described thus: Inhibition of EGFR L861Q mutant at 1 uM. Format: protein assay. Summed up:
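Single-concentration screen using Ambit Bioscience KINOMEscan technology across a panel of 250–400 kinases. Per-kinase inhibition from this screen was summarized as S(90), the fraction of kinases inhibited by more than 90%.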

In test [7] the target is T2, Dual specificity mitogen-activated protein kinase kinase 6 (Homo sapiens) (UniProt P52564).
T2 sequence (whole entry): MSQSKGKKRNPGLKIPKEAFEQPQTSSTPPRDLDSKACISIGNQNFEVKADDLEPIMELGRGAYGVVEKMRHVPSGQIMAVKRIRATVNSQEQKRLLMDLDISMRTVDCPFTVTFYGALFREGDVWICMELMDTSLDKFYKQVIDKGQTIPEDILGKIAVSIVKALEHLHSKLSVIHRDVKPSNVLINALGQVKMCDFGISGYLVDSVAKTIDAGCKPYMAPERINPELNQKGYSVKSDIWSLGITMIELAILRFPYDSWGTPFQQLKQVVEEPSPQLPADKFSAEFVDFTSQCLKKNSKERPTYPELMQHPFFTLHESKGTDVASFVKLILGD
The test can be described thus: Inhibition of MEK6 at 1 uM. Summed up: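 Kinase-panel screen using KINOMEscan technology, with 250–400 kinases per panel. Each compound was tested at a single concentration, and inhibition of each kinase was recorded. Selectivity was summarised as S(90), the fraction of kinases inhibited by more than 90%.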

In test [8] the test system is T3, Receptor-type tyrosine-protein kinase FLT3 (Homo sapiens), P36888 [D835Y].
T3 sequence (whole entry): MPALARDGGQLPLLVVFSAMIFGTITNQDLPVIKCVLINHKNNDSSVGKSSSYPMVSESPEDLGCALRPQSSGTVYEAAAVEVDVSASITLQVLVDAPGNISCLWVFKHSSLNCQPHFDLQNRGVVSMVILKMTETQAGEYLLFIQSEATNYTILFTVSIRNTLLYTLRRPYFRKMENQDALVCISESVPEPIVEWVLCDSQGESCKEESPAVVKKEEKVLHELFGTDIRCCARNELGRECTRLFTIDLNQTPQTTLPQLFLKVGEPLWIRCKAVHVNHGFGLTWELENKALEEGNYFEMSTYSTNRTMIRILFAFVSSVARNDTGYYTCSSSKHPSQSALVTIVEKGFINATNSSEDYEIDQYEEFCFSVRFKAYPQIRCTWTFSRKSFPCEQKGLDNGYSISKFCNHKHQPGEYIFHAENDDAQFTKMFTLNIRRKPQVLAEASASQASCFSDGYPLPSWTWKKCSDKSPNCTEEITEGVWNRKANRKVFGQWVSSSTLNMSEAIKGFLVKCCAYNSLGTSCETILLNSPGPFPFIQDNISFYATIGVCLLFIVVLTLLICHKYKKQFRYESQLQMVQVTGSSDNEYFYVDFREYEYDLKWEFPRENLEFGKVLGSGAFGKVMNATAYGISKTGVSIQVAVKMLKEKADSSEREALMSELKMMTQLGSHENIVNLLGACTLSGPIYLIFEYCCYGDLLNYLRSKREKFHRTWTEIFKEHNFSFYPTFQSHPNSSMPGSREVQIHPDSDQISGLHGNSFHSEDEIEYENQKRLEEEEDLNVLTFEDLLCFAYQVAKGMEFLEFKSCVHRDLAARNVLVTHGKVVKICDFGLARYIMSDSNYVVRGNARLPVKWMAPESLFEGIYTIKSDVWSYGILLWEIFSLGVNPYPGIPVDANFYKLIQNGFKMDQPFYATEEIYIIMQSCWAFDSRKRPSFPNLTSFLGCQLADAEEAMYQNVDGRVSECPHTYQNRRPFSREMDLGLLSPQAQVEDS
The test can be described thus: Inhibition of FLT3 D835Y mutant at 1 uM. Summed up:
as §1

Test [9] addresses G protein-coupled receptor kinase 4 (Homo sapiens) (UniProt P32298). The test can be described thus: Inhibition of GRK4 at 1 uM.
The target in test [10] is T4, Serine/threonine-protein kinase Nek2 (Homo sapiens) (UniProt P51955).
T4 sequence (whole entry): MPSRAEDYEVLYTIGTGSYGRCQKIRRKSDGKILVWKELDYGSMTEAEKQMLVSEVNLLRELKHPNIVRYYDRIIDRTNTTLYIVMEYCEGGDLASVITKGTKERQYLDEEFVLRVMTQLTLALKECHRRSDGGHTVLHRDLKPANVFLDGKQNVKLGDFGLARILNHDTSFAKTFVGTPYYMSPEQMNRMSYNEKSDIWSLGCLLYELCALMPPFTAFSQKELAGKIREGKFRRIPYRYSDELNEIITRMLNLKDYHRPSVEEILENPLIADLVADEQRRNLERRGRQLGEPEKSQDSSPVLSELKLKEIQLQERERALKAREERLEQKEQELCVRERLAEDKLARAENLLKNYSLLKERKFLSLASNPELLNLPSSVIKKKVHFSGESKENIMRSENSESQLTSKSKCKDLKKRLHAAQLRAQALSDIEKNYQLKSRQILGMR
The test can be described thus: Inhibition of NEK2 at 1 uM.

Phosphatidylinositol 4,5-bisphosphate 3-kinase catalytic subunit alpha isoform (Homo sapiens), P42336 [E545A], sequence (P42336 whole entry E545A, canonical isoform): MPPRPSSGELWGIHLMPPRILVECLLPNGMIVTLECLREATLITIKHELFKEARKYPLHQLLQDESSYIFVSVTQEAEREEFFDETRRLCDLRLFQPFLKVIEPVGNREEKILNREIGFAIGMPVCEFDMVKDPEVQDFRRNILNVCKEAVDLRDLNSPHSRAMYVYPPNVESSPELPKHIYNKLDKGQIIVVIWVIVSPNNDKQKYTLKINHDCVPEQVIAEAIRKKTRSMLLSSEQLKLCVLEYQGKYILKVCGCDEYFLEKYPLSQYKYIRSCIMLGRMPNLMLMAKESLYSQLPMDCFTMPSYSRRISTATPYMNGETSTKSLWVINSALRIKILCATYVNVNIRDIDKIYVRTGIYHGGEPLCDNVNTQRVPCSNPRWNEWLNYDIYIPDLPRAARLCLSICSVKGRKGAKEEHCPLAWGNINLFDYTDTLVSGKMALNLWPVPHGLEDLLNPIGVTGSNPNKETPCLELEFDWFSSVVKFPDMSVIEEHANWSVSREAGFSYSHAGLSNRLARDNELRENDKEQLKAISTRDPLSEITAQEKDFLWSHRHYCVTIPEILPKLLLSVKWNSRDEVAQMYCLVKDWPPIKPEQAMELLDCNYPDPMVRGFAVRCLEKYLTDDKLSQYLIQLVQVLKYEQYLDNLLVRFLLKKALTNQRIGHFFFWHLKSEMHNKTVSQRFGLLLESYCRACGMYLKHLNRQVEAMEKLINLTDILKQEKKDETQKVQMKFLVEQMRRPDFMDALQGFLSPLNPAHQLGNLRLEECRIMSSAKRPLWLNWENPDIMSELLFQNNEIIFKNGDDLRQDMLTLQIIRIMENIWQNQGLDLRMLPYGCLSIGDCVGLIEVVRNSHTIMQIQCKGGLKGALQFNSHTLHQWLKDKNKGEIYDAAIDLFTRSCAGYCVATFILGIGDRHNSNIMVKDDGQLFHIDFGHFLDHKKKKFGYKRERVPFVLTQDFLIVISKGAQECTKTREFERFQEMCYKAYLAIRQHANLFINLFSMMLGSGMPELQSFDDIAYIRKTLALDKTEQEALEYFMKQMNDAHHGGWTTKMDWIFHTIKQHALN
Tyrosine-protein kinase FRK (Homo sapiens), sequence (P42685 whole entry): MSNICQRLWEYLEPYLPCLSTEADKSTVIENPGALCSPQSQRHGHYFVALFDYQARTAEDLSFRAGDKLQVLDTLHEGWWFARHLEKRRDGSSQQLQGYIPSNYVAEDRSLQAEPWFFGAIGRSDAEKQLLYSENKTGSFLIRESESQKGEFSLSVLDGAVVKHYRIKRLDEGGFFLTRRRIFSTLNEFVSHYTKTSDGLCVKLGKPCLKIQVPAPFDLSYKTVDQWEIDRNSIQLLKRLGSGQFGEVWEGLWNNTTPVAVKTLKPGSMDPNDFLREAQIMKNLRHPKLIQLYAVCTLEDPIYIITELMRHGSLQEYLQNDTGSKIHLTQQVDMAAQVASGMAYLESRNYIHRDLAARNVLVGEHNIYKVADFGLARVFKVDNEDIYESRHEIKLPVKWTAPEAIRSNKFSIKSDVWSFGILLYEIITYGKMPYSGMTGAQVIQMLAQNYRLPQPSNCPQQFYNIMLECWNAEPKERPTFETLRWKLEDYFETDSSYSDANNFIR
Epidermal growth factor receptor (Homo sapiens), P00533 [L861Q], sequence (P00533 whole entry L861Q): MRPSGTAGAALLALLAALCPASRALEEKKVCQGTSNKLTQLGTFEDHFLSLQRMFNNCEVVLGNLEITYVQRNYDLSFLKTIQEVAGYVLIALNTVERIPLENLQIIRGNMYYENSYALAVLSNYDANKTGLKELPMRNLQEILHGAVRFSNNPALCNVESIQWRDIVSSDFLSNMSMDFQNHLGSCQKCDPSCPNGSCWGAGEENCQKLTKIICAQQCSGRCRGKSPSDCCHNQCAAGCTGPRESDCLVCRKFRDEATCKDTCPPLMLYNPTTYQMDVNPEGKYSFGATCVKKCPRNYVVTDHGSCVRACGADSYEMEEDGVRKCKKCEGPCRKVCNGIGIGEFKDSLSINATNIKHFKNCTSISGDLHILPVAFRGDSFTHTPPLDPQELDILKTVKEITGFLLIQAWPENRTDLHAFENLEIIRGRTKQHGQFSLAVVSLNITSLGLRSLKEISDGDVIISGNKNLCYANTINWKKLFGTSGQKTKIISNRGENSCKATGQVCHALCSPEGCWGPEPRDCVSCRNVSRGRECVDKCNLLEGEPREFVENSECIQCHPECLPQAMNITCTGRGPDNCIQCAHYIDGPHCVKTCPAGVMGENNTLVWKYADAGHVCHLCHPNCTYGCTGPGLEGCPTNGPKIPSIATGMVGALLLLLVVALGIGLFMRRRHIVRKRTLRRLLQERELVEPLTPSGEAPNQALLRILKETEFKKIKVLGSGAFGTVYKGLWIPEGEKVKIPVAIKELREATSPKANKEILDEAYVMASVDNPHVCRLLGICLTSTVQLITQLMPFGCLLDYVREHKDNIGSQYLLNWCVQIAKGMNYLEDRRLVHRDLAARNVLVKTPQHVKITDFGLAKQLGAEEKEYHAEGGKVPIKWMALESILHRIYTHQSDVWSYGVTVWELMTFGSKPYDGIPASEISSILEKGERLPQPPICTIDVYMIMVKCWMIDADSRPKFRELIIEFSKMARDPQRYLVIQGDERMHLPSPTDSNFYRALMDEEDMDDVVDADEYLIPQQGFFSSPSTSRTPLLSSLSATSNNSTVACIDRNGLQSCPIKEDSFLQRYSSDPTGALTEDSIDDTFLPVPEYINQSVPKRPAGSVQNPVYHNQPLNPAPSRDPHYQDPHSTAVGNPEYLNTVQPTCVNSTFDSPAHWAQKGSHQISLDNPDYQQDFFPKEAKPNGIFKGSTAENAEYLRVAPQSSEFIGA
G protein-coupled receptor kinase 4 (Homo sapiens), sequence (P32298 whole entry, looked up): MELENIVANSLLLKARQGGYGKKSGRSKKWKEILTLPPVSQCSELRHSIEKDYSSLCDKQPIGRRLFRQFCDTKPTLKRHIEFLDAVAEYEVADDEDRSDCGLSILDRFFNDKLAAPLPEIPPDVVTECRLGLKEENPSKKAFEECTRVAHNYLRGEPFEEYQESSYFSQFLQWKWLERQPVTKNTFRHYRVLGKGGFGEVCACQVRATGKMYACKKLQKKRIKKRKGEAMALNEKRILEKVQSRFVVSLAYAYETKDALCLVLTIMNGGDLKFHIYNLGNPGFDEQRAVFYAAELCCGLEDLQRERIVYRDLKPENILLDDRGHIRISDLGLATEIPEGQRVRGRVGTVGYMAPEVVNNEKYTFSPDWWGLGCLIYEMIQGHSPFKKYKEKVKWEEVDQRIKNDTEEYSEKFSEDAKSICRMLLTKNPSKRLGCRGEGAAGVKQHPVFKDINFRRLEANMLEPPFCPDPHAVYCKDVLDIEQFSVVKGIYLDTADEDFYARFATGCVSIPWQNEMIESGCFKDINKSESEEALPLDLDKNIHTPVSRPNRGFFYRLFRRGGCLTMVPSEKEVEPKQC

Take `FC(F)(F)c1ccc(Cl)cc1CN1CCNc2ncc(-c3ccnc(N4CCNCC4)c3)cc21`: the inhibition in test [1], in [2], in test [3], in [4], in test [5] and in [6] was less than 50% each time. Besides, the inhibition is less than 50% in test [7], 93% in test [8], less than 50% in [9] and less than 50% in test [10].

For the compound `CN1CCN(c2ccc(-c3cnc4c(c3)N(Cc3cc(F)ccc3F)CCN4)cn2)CC1`, the inhibition in test [1], in test [2], in test [3], in test [4], in [5] and in test [6] was less than 50% throughout. Moreover, the inhibition in [7] was less than 50%; in test [8], 80.8%; in test [9] it was less than 50%; in test [10], less than 50%.

With `CN1CCN(c2ccc(-c3cnc4c(c3)N(Cc3cc(Cl)ccc3Cl)CCN4)cn2)CC1`, the inhibition in test [1], in test [2], in [3], in test [4], in [5] and in test [6] was less than 50% each time. Moreover, the inhibition in test [7] is less than 50%; in [8], 87%; in test [9], less than 50%; in test [10] it was less than 50%.

`O=C(O)c1ccc(-c2cnc3c(c2)N(Cc2cc(Cl)ccc2C(F)(F)F)CCN3)cc1`: the inhibition was less than 50% in test [2]; less than 50% in test [3]; less than 50% in test [4]; less than 50% in test [6]; 93% in test [7]; less than 50% in test [8]. This compound displayed an inhibition in test [10] of less than 50%.

Consider `CN1CCN(c2ccc(-c3cnc4c(c3)N(Cc3cc(Cl)ccc3C(F)(F)F)CCN4)cn2)CC1`, for which the inhibition in test [1], in test [2], in [3], in [4], in [5] and in test [6] was less than 50% each time. Also, the inhibition is less than 50% in test [7], 85% in test [8], less than 50% in test [9] and less than 50% in test [10].

As for `COC1CCN(C(=O)c2ccc(-c3cnc4c(c3)N(Cc3cc(Cl)ccc3C(F)(F)F)CCN4)cc2)CC1`, the inhibition in test [2] is less than 50%; in test [3], less than 50%; in test [4], less than 50%; in test [6], less than 50%; in [7], less than 50%; in [8], 66.7%. The inhibition in [10] is less than 50%.

Turning to `O=C(c1ccc(-c2cnc3c(c2)N(Cc2cc(Cl)ccc2C(F)(F)F)CCN3)cc1)N1CCC(N2CCCC2)CC1`, the inhibition in test [2] was less than 50%; in [3], less than 50%; in [4], less than 50%; in [6], less than 50%; in test [7], less than 50%; in [8] it was 75.5%. The compound also returned an inhibition in test [10] of less than 50%.

As for `CN1CCN(c2ccc(-c3cnc4c(c3)N(Cc3c(F)ccc(F)c3Cl)CCN4)cn2)CC1`, the inhibition in test [1] was less than 50%; in [2] it was less than 50%; in test [3], less than 50%; in [4], 66%; in test [5] it was less than 50%; in [6], less than 50%. Besides, the inhibition in test [7], in test [8], in [9] and in [10] was less than 50% throughout.

For `O=C(c1ccc(-c2cnc3c(c2)N(Cc2cc(Cl)ccc2C(F)(F)F)CCN3)cc1)N1CCCCC1`, the inhibition in [2], in [3], in [4], in test [6], in test [7] and in [8] was less than 50% each time. The inhibition in test [10] was less than 50%.

In the case of `CC(=O)N1CCN(c2cc(-c3cnc4c(c3)N(Cc3cc(Cl)ccc3C(F)(F)F)CCN4)ccn2)CC1`, the inhibition in [1], in test [2], in test [3], in [4], in test [5] and in [6] was less than 50% in each case. The inhibition in [7] is less than 50%; in [8] it was 87%; in test [9], less than 50%; in [10] it was less than 50%.
